TRPC4 PAM – TRPC4 (mouse) allosteric potentiation; AID 2227; B-score at 10 µM; HEK293 TRPC4beta/mu-opioid, DAMGO EC20, Fluo-4 Ca2+ flux; hits give high values; 310,000 compounds, 0.42% hits;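 active means B-score of calcium response area above 5 SD of library B-scores, with initial fluorescence ratio within 5 SD of library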;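 further: B-score of integrated fluorescence ratio over time as area under calcium response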
TRPC6 activator – activators of mouse TRPC6 channel; 310,000 compounds, 0.13% hits; HEK293-TRPC6 membrane potential dye fluorescence; hits give high values; Q61143; B-score at 10 µM;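 active means B-score of the integrated fluorescence ratio above library mean plus 3 SD, and starting fluorescence ratio within library mean plus 5 SD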;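 further: higher score means more depolarization so channel activation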
TRPC4 agonist – opens the mouse TRPC4 cation channel; Q9QUQ5; B-score at 10 µM; HEK293 TRPC4beta/mu-opioid, Fluo4 calcium fluorescence; hits give high values; 310,000 compounds, 0.49% hits;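 active means B-score above 5 SD of library B-scores, and initial fluorescence ratio not above library mean plus 5 SD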;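 further: positive B-score marks a calcium rise read as TRPC4 activation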
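Material: TRPC4beta and mu-opioid receptor HEK293 stable cells | Incubation: 45 min room-temperature Fluo4 loading, 110 s read | Detection: Kinetic Fluo4 calcium fluorescence | Measure: Integrated baseline-normalised fluorescence ratio, converted to per-well B score | Benchmarks: Low control buffer alone, high control maximal DAMGO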
TRPC6 inh – mouse TRPC6 channel inhibition; Q61143; HEK293-TRPC6, membrane potential dye, ACh-evoked depolarization; hits give low values; B-score at 10 µM; 310,000 compounds, 1.1% hits; AID 2553;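 active means B-score under library mean minus 3 SD, initial fluorescence not abnormally high, positive integrated signal ratio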;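 further: B-score derived from integrated fluorescence ratio over the kinetic read; more negative B-score means stronger inhibition of depolarization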
TRPC4 block – inhibitors of mouse TRPC4 channel; HEK293 TRPC4beta/mu-opioid, DAMGO-evoked Fluo4 calcium flux; hits give low values; Q9QUQ5; 300,000 compounds, 0.39% hits; B-score at 10 µM;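 active means B-score over 3 SD under the library average, no early fluorescence shift, positive overall ratio signal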
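Assay system: HEK293 cells with stable TRPC4beta plus mu-opioid receptor expression. Dosing: single dose. Measured by: Fluo4 Ca2+ flux fluorescence. Also added: DAMGO in two steps, submaximal then maximal. Read-out: B score from integrated Fluo4 fluorescence ratio.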
An asterisk follows results filed as active; i = inactive; ! = not confirmed by another sample. The list is not random: actives were taken first. Their share in the collection is about 2.3%.

SMILES	TRPC4 PAM	TRPC6 activator	TRPC4 agonist	TRPC6 inh	TRPC4 block
c1ccc(CNc2nc(-c3cccnc3)nc3ccccc23)cc1	i	i	i	i	i
COc1cccc2sc(N(CCN(C)C)C(=O)c3ccc(S(=O)(=O)N4CCCC4)cc3)nc12	i	i	i	i	i
CC(NCc1ccccc1)C1COc2ccccc2O1 (stereo unspecified)	i	i	i	i	i
Cc1cc(C)cc(N(CC(=O)Nc2ccc(C(F)(F)F)cc2)S(=O)(=O)c2c(C)[nH]c(=O)[nH]c2=O)c1	i	i	i	i	i
CCCCN=C(Nc1ccc(Cl)cc1)c1cccnc1	i	i	i	i	-6*
CC[C@@H](C)[C@H](CNC)NC[C@@H](Cc1cccc2ccccc12)NCCc1cccc(C(F)(F)F)c1	i	i	97*	i	i
C=CCc1ccccc1OCC(O)CN1CCN(Cc2ccc3c(c2)OCO3)CC1 (stereo unspecified)	i	i	i	i	-7*!
COc1ccc(N2C(=O)CCC(C(=O)O)C2c2ccc(F)cc2)cc1 (stereo unspecified)	i	i	i	i	i
O=C(COC(=O)Cn1cnc2ccccc2c1=O)Nc1ccccc1Sc1ccc(Cl)cc1	i	i	i	i	-5*
Cc1ccc(C)c(OCCCN2CCCC2)c1	11*	i	i	i	i
Cc1nn(-c2ccc(Cl)cc2)c(Cl)c1/C=C(\C#N)C(N)=O	i	i	i	i	i
COc1ccc(C(CNC(=O)c2cccc3cccnc23)N(C)C)cc1 (stereo unspecified)	i	i	108*	i	-7*
C=C(C)c1cccc(C(C)(C)NC(=O)Nc2ccc(C(N)=O)cc2)c1	i	i	i	i	i
OC(CNCCc1ccc(C(F)(F)F)cc1)COc1cccc2ccccc12 (stereo unspecified)	i	i	60*	i	i
Cn1c(=O)c2sccc2n2c(CCCC(=O)NC3CCN(Cc4ccccc4)CC3)nnc12	14*	i	i	i	i
S=c1[nH]nc(-c2ccccc2)n1Cc1ccccc1	i	i	i	i	i
O=C(/C=C/c1ccc(F)cc1)NNC(=O)CCN1CCN(Cc2ccccc2)CC1	i	i	50*	i	i
Cc1n[nH]c(C)c1CCCCOc1ccccc1F	i	i	i	i	-6*
CC(C)(C)CC(=O)N[C@@H](Cc1ccccc1)c1nc2ccccc2[nH]1	i	i	i	i	i
CCn1cc[n+](C)c1P(c1ccccc1)c1ccccc1	i	i	51*	i	-5*
O=C(O)c1cccc(O)c1O	i	i	i	i	i
Fc1ccc(C2CCNCC2COc2ccc3c(c2)OCO3)cc1 (stereo unspecified)	i	i	102*	i	i
O=C(c1ccc(COc2ccccc2Cl)o1)N1CCCC1	i	i	i	i	i
CCS(=O)(=O)Nc1cccc(C2=NN(S(C)(=O)=O)C(c3ccccc3)C2)c1 (stereo unspecified)	i	i	i	i	i
CCCn1c2ccc(F)cc2c2nnc(NN)nc21	11*	i	i	i	i
SMILES	TRPC4 PAM	TRPC6 activator	TRPC4 agonist	TRPC6 inh	TRPC4 block
CCOC(=O)c1c(N)sc(-c2ccccc2)c1C	i	i	i	i	i
CCN(C(=O)c1cnc(NC(C)C)cc1C(F)(F)F)c1ccc(Cl)cc1Cl	i	i	i	i	-6*
COc1ccc(/C=C/C(=O)Nc2cc(C)nn2-c2nc3ccccc3n2Cc2cccc([N+](=O)[O-])c2)cc1	i	i	i	i	i
CC(C)(c1ccccc1)c1ccc(OCC(O)CNC2CCN(Cc3ccccc3)CC2)cc1 (stereo unspecified)	i	i	92*	i	i
Cc1nc2ccccc2n1CC(O)COc1ccc(Br)cc1 (stereo unspecified)	i	i	i	i	i
CCOC(=O)N1CCN(C(=O)CCn2c(=O)[nH]c3ccsc3c2=O)CC1	i	i	i	i	i
O=C(N/N=C\c1ccc(Br)o1)C1COc2ccccc2O1 (stereo unspecified)	i	i	i	i	i
CN(CCc1ccccn1)c1ccc([N+](=O)[O-])cn1	i	i	189*	i	i
Cc1ccccc1C(=O)NNC(=S)NC(=O)c1ccccc1	i	i	205*	i	i
CCN(CC)CCCN1C(=O)c2oc3ccccc3c(=O)c2C1c1cccnc1 (stereo unspecified)	i	i	i	i	i
O=c1[nH]c(CN2CCN(c3ccc([N+](=O)[O-])cc3)CC2)nc2ccsc12	i	i	i	i	i
CN1CCN(C/C(=C2/N=C(c3ccccc3)OC2=O)N(C)C)CC1	13*	i	i	i	i
CCCc1nc2ccccc2n1Cc1ccccc1OC	i	i	i	i	-7*
CCc1ccc(NC(=O)C(=O)NNC(=O)c2cccc(OC)c2)cc1	i	i	i	i	i
CCC(O)(c1ccc(OC)cc1)C(CN1CCOCC1)c1ccccc1 (stereo unspecified)	i	i	i	i	-6*
COc1ccc(Nc2cc(C)nc3ccc(OC)cc23)cc1	i	i	i	i	-6*
Cc1nnc(SCCn2c(N3CCCCCC3)nc3c2c(=O)[nH]c(=O)n3C)s1	i	i	i	i	i
COC(=O)c1ccc(Nc2cc(C)nc3ccccc23)cc1	i	i	i	i	-6*
CC(C)Sc1nc2sc3c(c2c2nnc(SCC(=O)NCc4ccco4)n12)CCCC3	i	i	i	i	-7*
CCN(CC)Cc1ccc(OC)c(Cl)c1	i	i	i	i	i
CC#CC[N+](C)(C)CCCCCCCCCCCC	i	i	i	i	-8*
CCOC(=O)c1sc(NC(=O)c2cc(-c3ccc(C)cc3)nc3ccccc23)c(C#N)c1C	i	i	i	i	i
CCCCNc1nc(=S)[nH]c2cc(OC)c(OC)cc12	i	i	i	i	-8*
CC(=O)c1cccc(OCC(O)CNCCc2ccc(Cl)cc2)c1 (stereo unspecified)	10*	i	i	i	i

Source: PubChem BioAssay
